Data on one compound can be found in ChEMBL document CHEMBL3596101, “The Mechanism of Ca(2+) Movement in the Involvement of Baicalein-Induced Cytotoxicity in ZR-75-1 Human Breast Cancer Cells” (J Nat Prod, 2015).

Calls of active or inactive are those of the source. The rule behind the calls is not given here.

Assay [1] deals with ZR-75-1. Kind of assay: Induction of apoptosis in human ZR-75-1 cells at 20 to 50 uM preincubated for 24 hrs followed by antioxidant N-Acetylcysteine and Ca2+ chelator BAPTA-AM addition by annexin V-FITC/propidium iodide staining-based flow cytometric analysis. Format: functional, cell-based. For orientation: Flow cytometry measures light scatter and fluorescence of single cells or particles in a stream.

Assay [2] concerns ZR-75-1. The assay is described as follows: Induction of cell death in human ZR-75-1 cells at 20 to 50 uM after 24 hrs by WST-1 assay in presence of antioxidant N-Acetylcysteine. It is filed as functional, cell-based. The gist of the method: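 WST-1 viability assay in ZR-75-1 cells: 5 μM NAC added, then 20–50 μM compound in NAC-containing medium for 24 h. A450 read after 30 min WST-1 incubation and expressed as % of control. Mean ± SEM of three experiments.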

The subject of assay [3] is ZR-75-1. The assay is described as follows: Induction of reactive oxygen species production in human ZR-75-1 cells at 20 to 40 uM after 24 hrs by DCFH-DA probe-based flow cytometric analysis in presence of Ca2+ containing medium with Ca2+ chelator BAPTA-AM. It is filed as functional, cell-based. The gist of the method: (§1)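 ZR-75-1 cells treated with 20–40 μM compound for 24 h, with 5 μM BAPTA-AM added first where indicated. Cells suspended at 1 × 10^6/mL, loaded with 10 μM DCFH-DA for 30 min at 37 °C. DCF read by flow cytometry (488 nm excitation, 530/30 nm filter, 10000 cells). % H2O2-positive (M1) after subtracting the baseline without probe. Three experiments.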

For assay [4], the system named is ZR-75-1. The assay is described as follows: Induction of apoptosis in human ZR-75-1 cells assessed as early apoptotic cells at 20 uM after 24 hrs by annexin V-FITC/propidium iodide staining-based flow cytometric analysis (reference value: 6.84%). It is filed as functional. In short, it runs like this:
(§2)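 ZR-75-1 cells exposed to 20–40 μM compound for 24 h, with 5 μM BAPTA-AM or NAC added first where indicated. Cells stained with Alexa Fluor 488 annexin V/PI for 15 min, at least 20000 cells analysed by flow cytometry (488 nm excitation, 530/575 nm filters). Early = annexin V+/PI−, late = annexin V+/PI+. Three independent biological replicates.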

For assay [5], the system named is ZR-75-1. The assay is described as follows: Increase in intracellular Ca2+ level in human ZR-75-1 cells at 40 uM treated for 25 secs by fura-2-AM dye-based spectrofluorophotometric analysis in presence of Ca2+-free medium (reference value: 50 +/- 2 nM). Format: functional. The gist of the method:
(§3)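 Fura-2-loaded ZR-75-1 cells (0.5 million per 1 mL, stirred, 25 °C) in Ca2+-containing or Ca2+-free medium. Compound added at 25 s. 340/380 nm excitation, 510 nm emission at 1 s intervals, calibrated to nM. Concentration-response from baseline-subtracted area under curve (25–250 s) as % of 50 μM response in Ca2+ medium. EC50 from Hill fit. Three experiments.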

Assay [6] concerns ZR-75-1. The assay is described as follows: Induction of reactive oxygen species production in human ZR-75-1 cells at 30 uM after 24 hrs by DCFH-DA probe-based flow cytometric analysis (reference value: 3.623%). Format: functional. In short, it runs like this:
as §1

Assay [7] has as its system ZR-75-1. Kind of assay: Induction of apoptosis in human ZR-75-1 cells assessed as late apoptotic cells at 30 uM after 24 hrs by annexin V-FITC/propidium iodide staining-based flow cytometric analysis (reference value: 2.53%). Format: functional. In short, it runs like this: as §2
For assay [8], the system named is ZR-75-1. Kind of assay: Induction of apoptosis in human ZR-75-1 cells assessed as early apoptotic cells at 30 uM after 24 hrs by annexin V-FITC/propidium iodide staining-based flow cytometric analysis (reference value: 6.84%). It is filed as functional. In short, it runs like this: as §2
The subject of assay [9] is ZR-75-1. The assay is described as follows: Induction of apoptosis in human ZR-75-1 cells assessed as late apoptotic cells at 20 uM after 24 hrs by annexin V-FITC/propidium iodide staining-based flow cytometric analysis (reference value: 2.53%). Format: functional. In short, it runs like this: as §2
For assay [10], the system named is ZR-75-1. Kind of assay: Induction of apoptosis in human ZR-75-1 cells assessed as increase in cleaved caspase-3 level at 20 to 40 uM after 24 hrs by Western immunoblot analysis. Format: functional, cell-based. In short, it runs like this:
(§4)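 Confluent ZR-75-1 cells (3 × 10^6/dish) treated with 20, 30 or 40 μM compound for 24 h. Where used, 5 μM BAPTA-AM or 5 μM NAC was added before the compound. About 50 μg lysate protein run on 10% SDS-PAGE, transferred to PVDF, probed for cleaved caspase-9/-3 and β-actin, chemiluminescence. Densitometry normalized to β-actin. Three experiments.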
On the technique in general: Immunoblotting shows a protein as a band on a membrane.

Assay [11] relates to ZR-75-1. The assay is described as follows: Increase in intracellular Ca2+ level in human ZR-75-1 cells at 40 uM treated for 25 secs by fura-2-AM dye-based spectrofluorophotometric analysis in presence of Ca2+ containing medium (reference value: 50 +/- 3 nM). Format: functional. The gist of the method: as §3
Assay [12] has as its system ZR-75-1. The assay is described as follows: Cytotoxicity against human ZR-75-1 cells assessed as decrease in cell viability after 24 hrs by WST-1 assay. Format: functional, cell-based. The gist of the method:
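WST-1 assay on ZR-75-1 cells seeded at 10000 cells/well, exposed to 0–50 μM compound for 24 h. Where used, 5 μM BAPTA-AM was given for 1 h beforehand, then cells were washed with Ca2+-containing medium. WST-1 incubation 30 min, A450 read. Viability expressed as % of compound-free control. Six wells per treatment, three separate experiments.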

For assay [13], the system named is ZR-75-1. The assay is described as follows: Induction of reactive oxygen species production in human ZR-75-1 cells after 24 hrs by DCFH-DA probe-based flow cytometric analysis. It is filed as functional, cell-based. In short, it runs like this: as §1
The subject of assay [14] is ZR-75-1. Kind of assay: Inhibition of endoplasmic reticulum Ca2+ pump inhibitor thapsigargin-induced intracellular Ca2+ increase in human ZR-75-1 cells at 40 uM pretreated with compound followed by thapsigargin induction in presence of Ca2+ free medium. Format: functional, cell-based. The gist of the method: (§5)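 ZR-75-1 cells loaded with 2 μM fura-2-AM for 30 min at 25 °C, then suspended in Ca2+-free medium (pH 7.4; 0.3 mM EGTA, 3 mM MgCl2). Stirred cuvette at 25 °C. Thapsigargin (1 μM) or BHQ (50 μM) given before or after 40 μM compound. Excitation 340/380 nm, emission 510 nm, read at 1 s intervals. [Ca2+]i calibrated with Triton X-100/CaCl2 then EGTA.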

The subject of assay [15] is ZR-75-1. Kind of assay: Increase in intracellular Ca2+ level in human ZR-75-1 cells at 50 uM treated for 25 secs by fura-2-AM dye-based spectrofluorophotometric analysis in presence of Ca2+ containing medium (reference value: 50 +/- 3 nM). It is filed as functional. As to conditions: in the assay text read “40 uM treated” for “50 uM treated”. The gist of the method:
as §3

Assay [16] has as its system ZR-75-1. The assay is described as follows: Induction of apoptosis in human ZR-75-1 cells assessed as early apoptotic cells at 40 uM after 24 hrs by annexin V-FITC/propidium iodide staining-based flow cytometric analysis (reference value: 6.84%). It is filed as functional. The gist of the method:
as §2

Assay [17] deals with ZR-75-1. Kind of assay: Inhibition of endoplasmic reticulum Ca2+ pump inhibitor BHQ-induced intracellular Ca2+ increase in human ZR-75-1 cells at 40 uM pretreated with compound followed by BHQ induction in presence of Ca2+ free medium. Format: functional, cell-based. The gist of the method:
as §5

Assay [18] relates to ZR-75-1. Kind of assay: Increase in intracellular Ca2+ level in human ZR-75-1 cells at 40 uM treated for 60 secs post PLC inhibitor U73122 addition by fura-2-AM dye-based spectrofluorophotometric analysis in presence of Ca2+ free medium. Format: functional, cell-based. The gist of the method: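 Performed in Ca2+-free medium with fura-2-loaded ZR-75-1 cells. Response expressed relative to 40 μM compound alone (100%). Three experiments.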

Assay [19] has as its system ZR-75-1. Kind of assay: Induction of apoptosis in human ZR-75-1 cells assessed as increase in cleaved caspase-9 level at 20 to 40 uM after 24 hrs by Western immunoblot analysis. Format: functional, cell-based. The gist of the method:
as §4

In the case of `O=c1cc(-c2ccccc2)oc2cc(O)c(O)c(O)c12` [BAICALEIN], the outcome in assay [1], in assay [2], in assay [3] and in assay [18] was inactive. Besides, the Activity in assay [4] was 22.71%; in assay [5], 103 nM; in [6], 32.663%; in [7], 1.96%; in [8] it was 50.72%; in assay [9] it was 2.36%. Further, the Activity is 220 nM in [11]; “Dose-dependent effect” in assay [12]; “Dose-dependent effect” in [13]; 220 nM in [15]; 55.96% in [16]. The outcome in [10] and in [19] was Active. The inhibition result in assay [14] and in assay [17] was “Active” in each case.
